PMC5503476 (Bioorganic & medicinal chemistry letters, 2017)
In brackets after ≈: the same amount, converted by molar mass.

What was measured:
[1] = Aqueous solubility by HPLC-UV; assay type: physicochemical
wild-type HIV-1 (NL4-3) = test: Anti-HIV activity against wild-type HIV-1; assay type: cell-based; conditions: Human immunodeficiency virus 1, NL43, TZM-bl, read-out: EC50 NL4-3
Summary of the method: (§1)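 Wild-type HIV-1 NL4-3 and the E138K+M184I resistant strain were tested in parallel in TZM-bl cells, with a reference NNRTI alongside. EC50 was read from luciferase reporter gene expression. New analogues were tested up to 100 ng/mL, with at least three experiments (n = 3). Fold change is the resistant-strain EC50 divided by the wild-type EC50.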

NL4-3 variant E138K = assay type: cell-based, HIV-1
[2] = tested on: NL4-3 variant E138K+M184I; assay type: cell-based, HIV-1
Summary of the method: as §1

Cytotoxicity = assay type: cell-based; conditions: human, TZM-bl cells
[3] = Human plasma stability assay; assay type: in vitro ADME
[4] = 0.01 M HCl, pH 2, aqueous with cosolvent or surfactant or cyclodextrin
[5] = EC50(resistant viral strain)/EC50(wild-type viral strain)

Row | half-life at 10 μg/mL [3] [h] | SMILES | solubility kinetic at 4 h [1, 4] [µg/mL] | EC50 (wild-type HIV-1 (NL4-3)) [nM] | Resistance fold change (FC) E138K (NL4-3 variant E138K; [5]) | EC50 (NL4-3 variant E138K; Human immunodeficiency virus 1, NL43, TZM-bl, read-out: EC50 E138K) [nM] | Resistance fold change (FC) E138K+M184I [2, 5] | EC50 ([2]; Human immunodeficiency virus 1, NL43, TZM-bl, read-out: EC50 E138K+M184I) [nM] | CC50 (Cytotoxicity) [nM] | solubility kinetic at 4 h ([1]; phosphate buffer, pH 7.4, aqueous with cosolvent or surfactant or cyclodextrin) [µg/mL]
1 | – | Cc1cc(/C=C/C#N)cc(C)c1Nc1ccnc(Nc2ccc(C#N)cc2)n1 [compound 2, rilpivirine, reference compound] | 86.8 (≈ 237 µM) | – | – | – | – | – | – | –
2 | – | Cc1cc(/C=C/C#N)cc(C)c1Oc1cc(Nc2ccc(C#N)cc2)c(N)cc1C(N)=O [compound 3] | 2.09 (≈ 4.94 µM) | 1.82 ± 0.57 | 1.9 | 3.55 ± 0.64 | 1.9 | 3.55 ± 1.02 | > 23600 | 0.63 (≈ 1.49 µM)
3 | 80 | CC(C)NCC(O)COc1cccc2ccccc12 (stereo not shown) [propranolol] | – | – | – | – | – | – | – | –
